Results from ChEMBL document CHEMBL1140925, “Nuclear factor-kappaB mediated inhibition of cytokine production by imidazoline scaffolds” (J Med Chem, 2009).

What was measured:
HeLa [1] = assay: Effect on cell cycle arrest in TNF-alpha-stimulated human HeLa cells assessed as cell debris level at 20 uM after 8 hrs by propidium iodide-based flow cytometry; assay type: functional
[2] = Cytotoxicity against human whole blood lymphocytes assessed as survival cell count in millions at 1 uM by trypan blue staining based hemocytometer
[3] = Inhibition of TNF-alpha-induced NF-kappaB-mediated transcription expressed in human HeLa cells co-transfected with renilla luciferase-TK gene preincubated for 30 mins before TNFalpha challenge measured after 8 hrs by dual-glo luciferase reporter gene assay; assay type: cell-based
Summary of the method: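 HeLa cells were transiently cotransfected (lipofectamine 2000, 5–6 h) with 6×κB pNF-κB-luc and the pRL-TK Renilla control, then grown 24 h. They were pretreated 30 min with 0.312–20 µM (1% DMSO vehicle), then stimulated with 25 ng/mL TNF-α for 8 h at 37 °C. Dual-Glo firefly signal was normalized to Renilla luminescence.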

HeLa [4] = assay: Effect on cell cycle arrest in TNF-alpha-stimulated human HeLa cells assessed as cell debris level at 0.1 uM after 8 hrs by propidium iodide-based flow cytometry; assay type: functional
[5] = Cytotoxicity against human whole blood IL-1-beta-stimulated lymphocytes assessed as survival cell count in millions at 1 uM by trypan blue staining based hemocytometer
Blood [6] = assay: Antiinflammatory activity in human whole blood assessed as inhibition of IL-1-beta-induced IL6 production preincubated 2 hrs before addition of IL1-beta measured after 18 hrs by ELISA; assay type: functional, tissue-based
Summary of the method: (§1)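 Human blood from donors with white count in the normal range, diluted 1:10 in RPMI-1640 with 10% FBS, penicillin and streptomycin. Aliquots were preincubated with vehicle (0.1% DMSO final) or compound at 10, 3, 1, 0.3 or 0.1 µM final for 2 h at 37 °C, 5% CO2. IL-1β (200 U/mL) was then added for 18 h, and plasma was collected and frozen. Cytokine was measured by ELISA.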

HeLa [7] = assay: Cell cycle arrest in TNF-alpha-stimulated human HeLa cells transfected with NFkappaB-Luc assessed as accumulation at diploid G1 phase at 1 uM after 8 hrs by propidium iodide-based flow cytometry; assay type: functional
HeLa [8] = assay: Cell cycle arrest in TNF-alpha-stimulated human HeLa cells transfected with NFkappaB-Luc assessed as accumulation at G2/G1 phase at 0.5 uM after 8 hrs by propidium iodide-based flow cytometry; assay type: functional
Summary of the method: (§2)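 HeLa NF-κB-luc cells (stable, hygromycin-selected) were treated with vehicle (1% DMSO) or compound at 40–0.2 µM final for 8 h at 37 °C, 5% CO2. Adherent cells were trypsinized, resuspended in PBS/50% FBS, fixed overnight in 70% ice-cold ethanol and washed with cold PBS/10% FBS, then analysed for cell cycle by flow cytometry.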

HeLa [9] = assay: Cell cycle arrest in TNF-alpha-stimulated human HeLa cells transfected with NFkappaB-Luc assessed as accumulation at diploid G2 phase at 10 uM after 8 hrs by propidium iodide-based flow cytometry; assay type: functional; summary of the method: as §2
HeLa [10] = assay: Effect on cell cycle arrest in TNF-alpha-stimulated human HeLa cells assessed as cell debris level at 1 uM after 8 hrs by propidium iodide-based flow cytometry; assay type: functional
HeLa [11] = assay: Cell cycle arrest in TNF-alpha-stimulated human HeLa cells transfected with NFkappaB-Luc assessed as accumulation at diploid G2 phase at 20 uM after 8 hrs by propidium iodide-based flow cytometry; assay type: functional; summary of the method: as §2
HeLa [12] = assay: Effect on cell cycle arrest in TNF-alpha-stimulated human HeLa cells assessed as cell aggregate level at 0.1 uM after 8 hrs by propidium iodide-based flow cytometry; assay type: functional
HeLa [13] = assay: Cell cycle arrest in TNF-alpha-stimulated human HeLa cells transfected with NFkappaB-Luc assessed as accumulation at diploid G1 phase at 0.5 uM after 8 hrs by propidium iodide-based flow cytometry; assay type: functional; summary of the method: as §2
HeLa [14] = assay: Effect on cell cycle arrest in TNF-alpha-stimulated human HeLa cells assessed as cell debris level at 5 uM after 8 hrs by propidium iodide-based flow cytometry; assay type: functional
HeLa [15] = assay: Effect on cell cycle arrest in human HeLa cells assessed as cell aggregate level at 20 uM after 8 hrs by propidium iodide-based flow cytometry; assay type: functional
Summary of the method: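 Cells were exposed to vehicle (1% DMSO) or compound for 8 h at 37 °C, 5% CO₂. They were then trypsinized, resuspended in PBS with 50% FBS, fixed overnight in ice-cold 70% ethanol, and washed twice with ice-cold PBS containing 10% FBS before flow cytometric cell-cycle analysis.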

HeLa [16] = assay: Cell cycle arrest in TNF-alpha-stimulated human HeLa cells transfected with NFkappaB-Luc assessed as accumulation at diploid G2 phase at 1 uM after 8 hrs by propidium iodide-based flow cytometry; assay type: functional
HeLa [17] = assay: Effect on cell cycle arrest in TNF-alpha-stimulated human HeLa cells assessed as cell aggregate level at 5 uM after 8 hrs by propidium iodide-based flow cytometry; assay type: functional
HeLa [18] = assay: Cell cycle arrest in TNF-alpha-stimulated human HeLa cells transfected with NFkappaB-Luc assessed as accumulation at diploid stage at 10 uM after 8 hrs by propidium iodide-based flow cytometry; assay type: functional; summary of the method: as §2
Blood [19] = assay: Antiinflammatory activity in human whole blood assessed as inhibition of IL-1-beta-induced TNFalpha production preincubated 2 hrs before addition of IL1-beta measured after 18 hrs by ELISA; assay type: functional, tissue-based; conditions: Homo sapiens, Blood; summary of the method: as §1
[20] = Cytotoxicity against human whole blood lymphocytes assessed as survival cell count in millions at 3 uM by trypan blue staining based hemocytometer
HeLa [21] = assay: Cell cycle arrest in TNF-alpha-stimulated human HeLa cells transfected with NFkappaB-Luc assessed as accumulation at diploid stage at 1 uM after 8 hrs by propidium iodide-based flow cytometry; assay type: functional
HeLa [22] = assay: Cell cycle arrest in TNF-alpha-stimulated human HeLa cells transfected with NFkappaB-Luc assessed as accumulation at diploid G2 phase at 5 uM after 8 hrs by propidium iodide-based flow cytometry; assay type: functional; summary of the method: as §2
HeLa [23] = assay: Cell cycle arrest in human HeLa cells transfected with NFkappaB-Luc assessed as accumulation at S phase at 20 uM after 8 hrs by propidium iodide-based flow cytometry; assay type: functional; summary of the method: as §2
HeLa [24] = assay: Cell cycle arrest in human HeLa cells transfected with NFkappaB-Luc assessed as accumulation at diploid G2 phase at 20 uM after 8 hrs by propidium iodide-based flow cytometry; assay type: functional; summary of the method: as §2
HeLa [25] = assay: Effect on cell cycle arrest in TNF-alpha-stimulated human HeLa cells assessed as cell debris level at 0.5 uM after 8 hrs by propidium iodide-based flow cytometry; assay type: functional
HeLa [26] = assay: Effect on cell cycle arrest in TNF-alpha-stimulated human HeLa cells assessed as cell aggregate level at 20 uM after 8 hrs by propidium iodide-based flow cytometry; assay type: functional
HeLa [27] = assay: Cell cycle arrest in TNF-alpha-stimulated human HeLa cells transfected with NFkappaB-Luc assessed as accumulation at diploid G1 phase at 0.05 uM after 8 hrs by propidium iodide-based flow cytometry; assay type: functional
HeLa [28] = assay: Cell cycle arrest in TNF-alpha-stimulated human HeLa cells transfected with NFkappaB-Luc assessed as accumulation at diploid stage at 5 uM after 8 hrs by propidium iodide-based flow cytometry; assay type: functional; summary of the method: as §2
HeLa [29] = assay: Cell cycle arrest in TNF-alpha-stimulated human HeLa cells transfected with NFkappaB-Luc assessed as accumulation at S phase at 10 uM after 8 hrs by propidium iodide-based flow cytometry; assay type: functional; summary of the method: as §2
HeLa [30] = assay: Cell cycle arrest in TNF-alpha-stimulated human HeLa cells transfected with NFkappaB-Luc assessed as accumulation at diploid stage at 0.5 uM after 8 hrs by propidium iodide-based flow cytometry; assay type: functional; summary of the method: as §2

- EC50 [3]: 4670 nM
- IC50 (Blood [19]): 1180 nM
SMILES: CCOC(=O)[C@]1(c2ccccc2)N=C(c2ccccc2)N(Cc2ccccc2)[C@@H]1c1ccccc1 (racemic)
- Activity (HeLa [1]): 14.57%
- Activity [2]: 1.2 mL⁻¹
- Activity (HeLa [4]): 2%
- Activity [5]: 1.42 mL⁻¹
- logIC50 (Blood [6]): 0.07
- Activity (HeLa [7]): 63.22%
- Ratio (HeLa [8]): 1.91
- Activity (HeLa [9]): 15.01%
- Activity (HeLa [10]): 4.88%
- Activity (HeLa [11]): 14.75%
- Activity (HeLa [12]): 0%
- Activity (HeLa [13]): 64.08%
- Activity (HeLa [14]): 2.7%
- Activity (HeLa [15]): 0%
- Activity (HeLa [16]): 13.88%
- Activity (HeLa [17]): 0%
- Activity (HeLa [18]): 100%
- Activity [20]: 1.7 mL⁻¹
- Activity (HeLa [21]): 100%
- Activity (HeLa [22]): 13.84%
- Activity (HeLa [23]): 21.48%
- Activity (HeLa [24]): 13.33%
- Activity (HeLa [25]): 3.68%
- Activity (HeLa [26]): 0%
- Activity (HeLa [27]): 64.3%
- Activity (HeLa [28]): 100%
- Activity (HeLa [29]): 16.8%
- Activity (HeLa [30]): 100%
